Measured values reported in ChEMBL document CHEMBL4619808, “Tailoring the Physicochemical Properties of Antimicrobial Peptides onto a Thiazole-Based γ-Peptide Foldamer” (J Med Chem, 2020).
Converted amounts (≈) assume the structure as drawn.

Assays:
Bacillus subtilis [1] = assay: Antimicrobial activity against Bacillus subtilis ATCC 6633 assessed as inhibition of microbial growth incubated for 24 hrs; type: functional; details: ATCC 6633, 24 h
Outline: (§1)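 Broth microdilution. Strains grown overnight on TSA at 37°C, suspended to 10⁸ CFU/mL in Tryptone-Sel, then diluted to 10⁶ CFU/mL in double-strength Mueller-Hinton broth. Two-fold serial dilutions in sterile water (pH 7.4–7.7) mixed 1:1 with inoculum. Incubation 24 h at 37°C. MIC is the lowest concentration inhibiting growth. Duplicate wells, three independent experiments.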

Staphylococcus aureus [2] = assay: Antimicrobial activity against Staphylococcus aureus ATCC 6538 assessed as inhibition of microbial growth incubated for 24 hrs; type: functional; details: ATCC 6538, 24 h; outline: as §1
Enterococcus faecalis [3] = assay: Antimicrobial activity against Enterococcus faecalis ATCC 29121 assessed as inhibition of microbial growth incubated for 24 hrs; type: functional; details: ATCC 29121, 24 h; outline: as §1
Escherichia coli [4] = assay: Antimicrobial activity against Escherichia coli ATCC 8739 assessed as inhibition of microbial growth incubated for 24 hrs; type: functional; details: ATCC 8739, 24 h; outline: as §1
Pseudomonas aeruginosa [5] = assay: Antimicrobial activity against Pseudomonas aeruginosa ATCC 9027 assessed as inhibition of microbial growth incubated for 24 hrs; type: functional; details: ATCC 9027, 24 h; outline: as §1
Candida albicans [6] = assay: Antimicrobial activity against Candida albicans ATCC 10231 assessed as inhibition of microbial growth incubated for 48 hrs; type: functional; details: ATCC 10231, 48 h
Outline: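 C. albicans grown 48 h on Sabouraud at 20–25°C, suspended to 10⁸ CFU/mL, then diluted to 10⁶ CFU/mL in double-strength Mueller-Hinton broth. Two-fold serial dilutions in water (pH 7.4–7.7) mixed 1:1 with inoculum. Incubation 48 h at 25°C. MIC is the lowest concentration inhibiting growth. Duplicate wells, three independent experiments.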

[7] = Hemolytic activity in human RBC assessed as induction of hemolysis incubated for 1 hr; type: cell-based, Erythrocyte; details: red blood cells (erythrocytes), read-out: HD50
Outline: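 Human RBCs washed in PBS and used at 5% packed cell volume, mixed 1:1 with two-fold serial dilutions in PBS (pH 7.4–7.7). Incubation 1 h at 37°C, then centrifugation at 1500g for 10 min at 5°C. Supernatant absorbance read at 490 nm against PBS (0%) and 1% SDS/Tris (100%) controls. HC50 from three independent experiments, double duplicate.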

Bacillus subtilis [8] = assay: Microbicidal activity against Bacillus subtilis ATCC 6633 assessed as inhibition of colony growth incubated for 24 hrs followed by replating and further incubated for 24 hrs; type: functional; details: ATCC 6633, 24 h
Staphylococcus aureus [9] = assay: Microbicidal activity against Staphylococcus aureus ATCC 6538 assessed as inhibition of colony growth incubated for 24 hrs followed by replating and further incubated for 24 hrs; type: functional; details: ATCC 6538, 24 h
Enterococcus faecalis [10] = assay: Microbicidal activity against Enterococcus faecalis ATCC 29121 assessed as inhibition of colony growth incubated for 24 hrs followed by replating and further incubated for 24 hrs; type: functional; details: ATCC 29121, 24 h
Escherichia coli [11] = assay: Microbicidal activity against Escherichia coli ATCC 8739 assessed as inhibition of colony growth incubated for 24 hrs followed by replating and further incubated for 24 hrs; type: functional; details: ATCC 8739, 24 h
Candida albicans [12] = assay: Microbicidal activity against Candida albicans ATCC 10231 assessed as inhibition of colony growth incubated for 48 hrs followed by replating and further incubated for 48 hrs; type: functional; details: ATCC 10231, 48 h
Pseudomonas aeruginosa [13] = assay: Microbicidal activity against Pseudomonas aeruginosa ATCC 9027 assessed as inhibition of colony growth incubated for 24 hrs followed by replating and further incubated for 24 hrs; type: functional; details: ATCC 9027, 24 h

SMILES	MIC (Bacillus subtilis [1]) [µM]	MIC (Staphylococcus aureus [2]) [µM]	MIC (Enterococcus faecalis [3]) [µM]	MIC (Escherichia coli [4]) [µM]	MIC (Pseudomonas aeruginosa [5]) [µM]	MIC (Candida albicans [6]) [µM]	HC50 at 1 h [7] [µM]	MBC (Bacillus subtilis [8]) [µM]	MBC (Staphylococcus aureus [9]) [µM]	MBC (Enterococcus faecalis [10]) [µM]	MBC (Escherichia coli [11]) [µM]	MBC (Candida albicans [12]) [µM]	MBC (Pseudomonas aeruginosa [13]) [µM]
CC(=O)N[C@@H](CCCNC(=N)N)c1nc(C)sc1C(=O)N[C@@H](C)c1nc(C)sc1C(=O)N[C@@H](C)c1nc(C)sc1C(=O)N[C@@H](CCCNC(=N)N)c1nc(C)sc1C(=O)N[C@@H](C)c1nc(C)sc1C(=O)N[C@@H](C)c1nc(C)sc1C(=O)N[C@@H](CCCNC(=N)N)c1nc(C)sc1C(=O)N[C@@H](C)c1nc(C)sc1C(=O)N[C@@H](C)c1nc(C)sc1C(=O)N[C@@H](CCCNC(=N)N)c1nc(C)sc1C(=O)N[C@@H](C)c1nc(C)sc1C(=O)N[C@@H](C)c1nc(C)sc1C(N)=O	0.5	3.1	3.1	23	> 100	25	46	0.5 (≈ 1.21 µg/mL)	8.3 (≈ 20.1 µg/mL)	11.5 (≈ 27.8 µg/mL)	30 (≈ 72.5 µg/mL)	50 (≈ 121 µg/mL)	
CC(=O)N[C@@H](CCCCN)c1nc(C)sc1C(=O)N[C@@H](C)c1nc(C)sc1C(=O)N[C@@H](C)c1nc(CCCCN)sc1C(=O)N[C@@H](C)c1nc(C)sc1C(=O)N[C@@H](C)c1nc(CCCCN)sc1C(=O)N[C@@H](CCCCN)c1nc(C)sc1C(=O)N[C@@H](C)c1nc(CCCCN)sc1C(=O)N[C@@H](CCCCN)c1nc(C)sc1C(=O)N[C@@H](C)c1nc(C)sc1C(=O)N[C@@H](C)c1nc(C)sc1C(=O)N[C@@H](C)c1nc(CCCCN)sc1C(=O)N[C@@H](CCCCN)c1nc(C)sc1C(N)=O	0.8	100	> 150	5.2	100	50	> 100	0.8 (≈ 2.03 µg/mL)	> 100	> 150	8.3 (≈ 21 µg/mL)	62.5 (≈ 158 µg/mL)	> 100
CC(=O)N[C@@H](CCCCN)c1nc(C)sc1C(=O)N[C@@H](C)c1nc(CCCCN)sc1C(=O)N[C@@H](C)c1nc(C)sc1C(N)=O	> 150	> 150	> 150	> 150	> 150	> 150	> 100	> 150	> 150	> 150	> 150	> 150	> 150
CC(=O)N[C@@H](CCCCN)c1nc(C)sc1C(=O)N[C@@H](CC(C)C)c1nc(CCCCN)sc1C(=O)N[C@@H](C)c1nc(CC(C)C)sc1C(=O)N[C@@H](CCCCN)c1nc(C)sc1C(=O)N[C@@H](CC(C)C)c1nc(CCCCN)sc1C(=O)N[C@@H](C)c1nc(CC(C)C)sc1C(=O)N[C@@H](CCCCN)c1nc(C)sc1C(=O)N[C@@H](CC(C)C)c1nc(CCCCN)sc1C(=O)N[C@@H](C)c1nc(CC(C)C)sc1C(=O)N[C@@H](CCCCN)c1nc(C)sc1C(=O)N[C@@H](CC(C)C)c1nc(CCCCN)sc1C(=O)N[C@@H](C)c1nc(CC(C)C)sc1C(N)=O	4.2	16.7	10.4	14.6	14.6	25	> 100	6.2 (≈ 17.8 µg/mL)	25 (≈ 71.8 µg/mL)	12.5 (≈ 35.9 µg/mL)	16.5 (≈ 47.4 µg/mL)	25 (≈ 71.8 µg/mL)	19 (≈ 54.6 µg/mL)
CC[C@H](C)[C@H](NC(=O)CN)C(=O)NCC(=O)N[C@@H](C)C(=O)N[C@H](C(=O)N[C@@H](CC(C)C)C(=O)N[C@@H](CCCCN)C(=O)N[C@H](C(=O)N[C@@H](CC(C)C)C(=O)N[C@H](C(=O)N[C@H](C(=O)NCC(=O)N[C@@H](CC(C)C)C(=O)N1CCC[C@H]1C(=O)N[C@@H](C)C(=O)N[C@@H](CC(C)C)C(=O)N[C@H](C(=O)N[C@@H](CO)C(=O)N[C@@H](Cc1c[nH]c2ccccc12)C(=O)N[C@H](C(=O)N[C@@H](CCCCN)C(=O)N[C@@H](CCCNC(=N)N)C(=O)N[C@@H](CCCCN)C(=O)N[C@@H](CCCNC(=N)N)C(=O)N[C@@H](CCC(N)=O)C(=O)N[C@@H](CCC(N)=O)C(N)=O)[C@@H](C)CC)[C@@H](C)CC)[C@@H](C)O)[C@@H](C)O)C(C)C)C(C)C [MELITTIN]			1.6			1.6		1.1 (≈ 3.13 µg/mL)	1.2 (≈ 3.42 µg/mL)	1.6 (≈ 4.55 µg/mL)	4.7 (≈ 13.4 µg/mL)	1.6 (≈ 4.55 µg/mL)	3.1 (≈ 8.82 µg/mL)
